C2C12 statin: suppressors of statin myotoxicity in C2C12 myotubes, primary screen, cell-based, single point, plate reader | AID 602340, 2012 | rescue of ATP level, % at 7.49 µM | C2C12 myotubes + simvastatin, ATP luminescence, 48 h; scaled: DMSO 0, geranylgeraniol control 100 | hit rate 0.78% among 330,000;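 active = mean ATP rescue above about 67%, or every replicate alone reaching that limit, limit read from the data, passing the limit was not always enough; inconclusive = no clear call, values can overlap the other calls; inactive = mean under the limit and some replicate under it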;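 note: myotubes were challenged with 10 µM simvastatin during compound exposure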
E-selectin induc: E-selectin induction in HUVECs, primary screen, imaging, HUVEC, immunofluorescence imaging, single point; normalized: neutral wells 0, TNF-alpha wells 100; P16581; AID 686992, 2013; activation, % at 7.58 µM; hit rate 0.37% among 260,000;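 active = mean E-selectin-positive cell signal at least 10% of the positive control, reached in at least 60% of replicates, without over 20% cell loss; inconclusive = no rule given, readout overlaps actives, possibly toxicity-flagged; inactive = the rest, including those meeting only one limit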
Target sequence (P16581 whole entry, looked up): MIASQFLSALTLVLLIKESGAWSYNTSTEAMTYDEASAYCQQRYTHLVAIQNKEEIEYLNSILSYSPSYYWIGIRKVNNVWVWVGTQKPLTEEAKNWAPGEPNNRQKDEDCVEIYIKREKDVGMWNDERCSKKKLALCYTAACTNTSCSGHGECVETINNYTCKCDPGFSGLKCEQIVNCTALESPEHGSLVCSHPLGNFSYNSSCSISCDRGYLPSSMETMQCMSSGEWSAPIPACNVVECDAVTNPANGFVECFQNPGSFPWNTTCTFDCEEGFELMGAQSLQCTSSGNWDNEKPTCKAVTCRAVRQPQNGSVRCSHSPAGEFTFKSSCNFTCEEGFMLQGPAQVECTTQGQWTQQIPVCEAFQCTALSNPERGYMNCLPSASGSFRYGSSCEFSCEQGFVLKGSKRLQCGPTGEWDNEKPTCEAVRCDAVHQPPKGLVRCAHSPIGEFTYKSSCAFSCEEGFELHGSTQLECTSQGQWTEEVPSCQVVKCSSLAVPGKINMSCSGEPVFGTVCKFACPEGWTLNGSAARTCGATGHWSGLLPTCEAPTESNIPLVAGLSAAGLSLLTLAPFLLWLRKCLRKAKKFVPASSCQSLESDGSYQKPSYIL
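Material: HUVEC primary endothelial cells; Amount: 3,000 cells per well; Dosing: single concentration; Medium: EGM-2 growth medium on 0.1% gelatin-coated wells; Read-out basis: percent E-selectin-positive cells; Signal: immunofluorescence imaging; Control set: TNF-alpha, DMSO.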
FGF22 binding: binders of human FGF22 protein, primary screen, FGF22 synaptogenesis inhibitor project, biophysical, thermal shift, single point; recombinant FGF22 thermal shift, SYPRO orange fluorescence; percent of sucrose octasulfate shift, DMSO zero; Fibroblast growth factor 22 (Homo sapiens), Q9HCT0; activity (Tm shift, normalised), % at 9.99 µM; hit rate 1.5% among 340,000;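 active = mean Tm shift, scaled 0 neutral to 100 positive control, at about 1.3% or above, every replicate too, limit read from the data; inconclusive = no clear call, values can overlap the other calls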
Target sequence (Q9HCT0 whole entry, looked up): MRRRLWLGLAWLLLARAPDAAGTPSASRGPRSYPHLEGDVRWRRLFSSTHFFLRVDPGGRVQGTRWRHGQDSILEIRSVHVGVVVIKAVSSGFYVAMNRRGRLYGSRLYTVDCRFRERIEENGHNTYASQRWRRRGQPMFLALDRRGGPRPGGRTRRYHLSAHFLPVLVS
PglD DTNB: C. jejuni PglD acetyltransferase inhibitors, primary screen, biochemical, DTNB colorimetric, single point; UDP-N-acetylbacillosamine N-acetyltransferase PglD (Campylobacter jejuni); purified PglD enzyme, DTNB colorimetric CoA detection; inhibition, % at 12.5 µM; hit rate 0.098% among 360,000; AID 602405, 2012; in the data active = inhibition above about 16%, passing the limit was not always enough; inconclusive = no clear call, values can overlap the other calls
XiGFP reactiv: activators of inactive X chromosome reactivation, primary screen, imaging, XiGFP fibroblasts, GFP high-content imaging, set 2; activation, % at 7.58 µM; XiGFP mouse fibroblasts, % GFP-positive cells imaging, 3 d; cells co-treated with 5-aza-dC sensitizer; scaled so ellipticine positive control = 100%; hit rate 0.055% among 360,000;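 active = mean normalized replicate activation at least 10% and every replicate at or above 10%; inconclusive = only one of the two criteria met; inactive = mean below 10% and not all replicates reach 10%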;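 note: 0% = median of on-plate neutral control wells and 100% = ellipticine 6 µM median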
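System: 68-5-11 XiGFP fibroblast line | Buffer or medium: DMEM containing 5-aza-dC | Compound: Single point | Times: Compounds 3 days, fix/stain 15 min at room temperature | Benchmarks: Positive control ellipticine, 6 µM final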
DENV2 CPE: inhibitors of DENV2 cytopathic effect, primary screen, cell-based, plate reader, single concentration | hit rate 1.7% among 350,000 | AID 651640, 2012 | CPE inhibition, % at 9.99 µM | DENV2-infected cells, cytopathic effect rescue; in the data active = CPE inhibition above about 20%, passing the limit was not always enough; inconclusive = no clear call, values can overlap the other calls; tested in BHK-21 cells;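 note: 0% = median of neutral control wells and 100% = median of positive control wells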
Numbers without * were called inactive; u = inconclusive; x = no result given; ! = a repeat was not active. Rows were chosen to be rich in hits. Some 3.3% of all compounds tested hit in one or more screens of this group.

SMILES | C2C12 statin | E-selectin induc | FGF22 binding | PglD DTNB | XiGFP reactiv | DENV2 CPE
O=C(Nc1ccccc1)c1ccc(S(=O)(=O)N2CCCC2)cc1 | -9.3 | x | x | -2.0 | x | x
CN(C)/C=C1\C(=O)N(c2ccc(Cl)c(Cl)c2)CS1(=O)=O | x | x | 43.1* | x | 0.1 | x
O=C(CCN1CCCCC1)N[C@@H]1CC[C@H](CCn2cc(-c3ccc(F)cc3)nn2)O[C@@H]1CO | 0.7 | -0.3 | -0.1 | 3.5 | -0.5 | 5.2
C[C@@H]1CCCCO[C@H](CN(C)S(=O)(=O)c2ccccc2)[C@H](C)CN([C@@H](C)CO)C(=O)c2cc(NC(=O)Nc3ccc(C(F)(F)F)cc3)ccc2O1 | x | -0.1 | 0.0 | -0.9 | 0.1 | 22.7*
C[C@@H]1CCCCO[C@H](CN(C)C(=O)Nc2ccc(C(F)(F)F)cc2)[C@@H](C)CN([C@@H](C)CO)C(=O)c2cc(NC(=O)Cc3ccccc3)ccc2O1 | x | 0.4 | -0.3 | 1.9 | -0.1 | 42.2*
COc1cccc(CN(C)CC(=O)Nc2ccccc2N2CCOCC2)c1OC | 6.5 | 2.7 | 42.5 | -1.0 | 0.0 | -2.3
CN1CCN(C(=O)/C(=C\c2cccnc2)NC(=O)c2cccc(Br)c2)CC1 | -0.6 | x | 1.4* | 3.1 | -0.1 | u
COc1ccc(NC(=O)COC(=O)C2=COCCO2)cc1OC | x | 1.2 | 43.7* | x | 0.1 | 2.1
COc1ccccc1CNC(=O)CCCN1C(=O)COc2ccc(C)cc21 | 29.2 | x | x | -2.2 | x | x
O=C(Oc1c(CN2CCOCC2)cc(Cl)c2cccnc12)c1ccccc1Br | 8.1 | x | 0.0 | 1.8 | -0.1 | 41.0*
N#Cc1ccc(Oc2ccc(/C=N/O)cn2)cc1 | 121.9* | x | x | -2.6 | x | x
CCCCn1nc(C(=O)Nc2ccc(-n3cnnn3)cc2)c2ccccc2c1=O | -8.1 | -0.1 | -0.1 | -7.6 | -0.1 | 57.3*
CCCc1cn(CC[C@H]2CC[C@H](NS(=O)(=O)c3ccc(-c4ccccc4)cc3)[C@@H](CO)O2)nn1 | 10.2 | -0.4 | -0.3 | -2.0 | -0.5 | 3.4
COc1ccc(OC)c(NC(=O)CSc2nnnn2C)c1 | x | x | 43.2* | x | 0.0 | -0.7
Cc1cccc(-c2ccc([C@@H]3[C@@H](CO)N4CCCCN(S(=O)(=O)c5cn(C)cn5)C[C@@H]34)cc2)c1 | x | -0.3 | -0.3 | 4.4 | 0.0 | 2.9
CC1=C([C@H](O)c2ccccc2)[C@H](CO)n2c(=O)n(-c3ccccc3)c(=O)n2C1 | x | x | -0.5 | x | x | 2.0
CN(C)CC(=O)N[C@@H]1CC[C@H](CCNC(=O)C2CCCC2)O[C@@H]1CO | 2.2 | -0.5 | 0.3 | 1.9 | -0.4 | 53.6*
COc1ccccc1NC(=O)N1CCN(c2ccc(F)cc2)CC1 | 2.4 | x | x | -1.4 | x | x
CCN(C[C@H]1N[C@@](C)(C(=O)OC)[C@H]2C(=O)N(C)C(=O)[C@@H]12)S(=O)(=O)c1ccc(-c2ccccc2)cc1 | 6.7 | x | -0.2 | -0.3 | 0.3 | 20.1*
C[C@H](CO)N1C[C@H](C)[C@@H](CN(C)Cc2ccc3c(c2)OCO3)Oc2c(NS(=O)(=O)c3ccc(Cl)cc3)cccc2C1=O | x | 0.5 | 0.1 | x | 0.1 | -6.6
CC(=O)Nc1cccc(-c2ccnc3c2CC(C)(C(=O)Nc2ccc(Cl)c(C(F)(F)F)c2)O3)c1 (stereo not given) | 80.5* | 6.4 | 0.0 | 11.4 | -0.1 | 4.8
O=C1CN(S(=O)(=O)Cc2ccccc2)C[C@@H]2[C@H](c3ccc(C#Cc4ccccc4)cc3)[C@@H](CO)N12 | x | -0.1 | x | x | 0.0 | 2.8
Cc1nc(NC(=S)NC(=O)c2cncc(Br)c2)ccc1Br | 102.0* | x | 0.3 | -1.7 | 0.0 | -7.1
CC=Cc1ccc2n(c1=O)C[C@@H]1[C@@H](CO)[C@H](C(=O)NC3CCC3)N(Cc3ccncc3)[C@H]21 (mixture of isomers) | x | 0.1 | x | x | -0.1 | -4.7
N#CC(C#N)=C1C=CC=CN1/C(=C\c1ccco1)C(=O)c1ccc(-c2ccccc2)cc1 | x | x | x | x | 15.1* | x
SMILES | C2C12 statin | E-selectin induc | FGF22 binding | PglD DTNB | XiGFP reactiv | DENV2 CPE
C[C@@H]1CCCCO[C@@H](CN(C)S(=O)(=O)c2ccccc2)[C@@H](C)CN([C@H](C)CO)C(=O)c2cc(NC(=O)Nc3ccc(C(F)(F)F)cc3)ccc2O1 | x | 0.0 | -0.2 | -0.8 | 0.0 | 12.6
Cc1cc(/C=C(\C#N)C(=O)NCc2ccccc2)cc(C)c1O | 25.2 | x | 0.7 | -0.7 | x | 11.2
Cc1ccc(S(=O)(=O)N(C)C[C@H]2OCCCC[C@@H](C)Oc3ccc(NC(=O)NC(C)C)cc3C(=O)N([C@H](C)CO)C[C@@H]2C)cc1 | x | 0.0 | x | 1.0 | 0.0 | 72.4*
CCOC(=O)Nc1ccc(C)cc1Br | 107.8* | x | x | -4.1 | x | x
O=C(N[C@@H]1CC[C@@H](CCNS(=O)(=O)c2cccc(Cl)c2)O[C@H]1CO)c1ccccc1 | 2.2 | -2.0 | -0.2 | 1.8 | 0.0 | 76.9*
COc1ccc(/C=C(\NC(=O)c2ccc([N+](=O)[O-])cc2)C(=O)N2CCOCC2)cc1 | 8.6 | -0.2 | 43.3* | x | 0.0 | x
O=C(COC(=O)c1cccc(O)c1)NCc1ccc2c(c1)OCO2 | x | 0.8 | 0.2 | 0.1 | 0.0 | -7.1
C[C@H](CO)N1C[C@H](C)[C@H](CN(C)C(=O)CN(C)C)Oc2ncc(C#Cc3ccncc3)cc2C1=O | 15.1 | 0.6 | 0.3 | 3.3 | -1.0 | -1.3
COc1ccc(S(=O)(=O)Nc2ccc3c(c2)CC(=O)N([C@H](C)CO)C[C@H](C)[C@@H](CN(C)C(=O)Nc2ccc4c(c2)OCO4)O3)cc1 | -6.6 | -0.2 | -0.1 | -1.2 | -0.5 | 26.1*
O=C(O)C1CC=CCC1C(=O)Nc1ccccc1 (stereo not given) | 6.1 | x | x | -7.9 | x | x
Cc1ccc(C)c(S(=O)(=O)N2CCC(c3nc4c(nnn4Cc4ccc5c(c4)OCCO5)c(=O)[nH]3)CC2)c1 | 77.1* | -0.7 | -0.1 | -0.2 | 0.0 | -1.9
COCc1cn(CC[C@@H]2CC[C@@H](NC(=O)CCN3CCCCC3)[C@H](CO)O2)nn1 | 3.9 | -0.3 | 0.2 | 4.1 | -0.1 | 5.6
COc1ccc(C(CC(=O)O)n2cnnn2)cc1 (stereo not given) | -9.1 | x | 42.5 | x | 0.0 | -3.5
CCN1CCN(CCCNC(=O)CCc2nc(-c3ccc(OC)cc3)no2)CC1 | -2.1 | -0.2 | 43.2* | -3.0 | 0.1 | u
C[C@@H]1CCCCO[C@@H](CN(C)C(=O)Nc2cccc3ccccc23)[C@H](C)CN([C@@H](C)CO)C(=O)c2cc(NC(=O)NC3CCCCC3)ccc2O1 | x | x | 0.6 | -3.8 | 0.3 | 19.3
CCN(CC)c1ccc(CNc2nc3ccccc3n2CCN2CCCCC2)cc1 | -50.2 | -2.0 | x | x | 0.0 | -1.1
C[C@H]1CN([C@@H](C)CO)C(=O)c2cccc(NS(=O)(=O)c3ccccc3)c2O[C@@H]1CN(C)Cc1ccc(C(=O)O)cc1 | -26.6 | 0.2 | -0.1 | 0.7 | -0.2 | 30.9*
